Results taken from ChEMBL document CHEMBL1133746 (J Med Chem, 2000).
*1 amine or outer side, *2 acyl side, *3 side chain or, on linkers, in order; H or OH if unused. Where a SMILES comes first, the peptide text is derived from it. [ ]: non-standard residue; d: D form. The star is where a group is joined. X2 = O=C(O)CN1C(=O)[C@H](N*)CSc2ccccc21; X1 = O=C([C@@H]1CC(O)CN1[*:1])[*:2]; Igl = N[C@H](C(=O)O)C1Cc2ccccc2C1; Hyp = O=C(O)[C@@H]1C[C@@H](O)CN1; 2Thi = N[C@@H](Cc1cccs1)C(=O)O

What was measured:
B1 bradykinin receptor = molecular target: T1, B1 bradykinin receptor (Homo sapiens, UniProt P46663); assay: Ability to bind to human cloned B1 receptor in competition binding experiments with [3H][des-Arg10,Leu9]-Kallidin.
T1 sequence (P46663 whole entry): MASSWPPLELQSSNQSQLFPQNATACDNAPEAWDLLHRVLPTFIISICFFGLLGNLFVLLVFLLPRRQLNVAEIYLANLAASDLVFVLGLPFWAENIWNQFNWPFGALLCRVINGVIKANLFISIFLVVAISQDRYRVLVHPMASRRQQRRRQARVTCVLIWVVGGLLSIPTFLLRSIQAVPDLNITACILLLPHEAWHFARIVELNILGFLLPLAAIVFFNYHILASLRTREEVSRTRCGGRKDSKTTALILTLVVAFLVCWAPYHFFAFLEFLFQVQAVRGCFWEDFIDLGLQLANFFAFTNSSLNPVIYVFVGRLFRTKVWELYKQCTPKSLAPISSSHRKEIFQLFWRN
In short: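 Membranes from stably transfected human embryonic kidney 293 cells expressing the human B1 receptor were used. Cells were scraped into 25 mM TES pH 7.4 with 1 mM 1,10-phenanthroline, 140 µg/mL bacitracin and 0.1% BSA, and membranes were spun at 40000g for 15 min. Incubation was with 1 nM [3H][des-Arg10,Leu9]-kallidin for 60 min. Nonspecific binding was taken with 10 µM [des-Arg10,Leu9]-kallidin. Bound label was collected by filtration on PEI-soaked GF/B filters and counted by scintillation.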

Homo sapiens [1] = species on record: Homo sapiens; assay: Ability to inhibit contraction of human umbilical vein (HUV) induced by [des-Arg10]-Kallidin was determined.; assay type: functional; details: read-out: pA2 (converted)
In short: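 Human umbilical vein rings (3–4 mm) were kept overnight at 37 °C in Krebs with penicillin/streptomycin under 95% O2/5% CO2 to induce B1. They were then set in organ baths at 37 °C with captopril, thiorphan, mepyramine, atropine, indomethacin, NG-nitro-L-arginine and nifedipine added. [des-Arg10]-kallidin concentration-response curves were run 30 min later, with antagonist or vehicle added 15 min before. Means are of at least 3 experiments.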

B2 bradykinin receptor = molecular target: T2, B2 bradykinin receptor (Homo sapiens, UniProt P30411); assay: Ability to bind to human cloned B2 receptor in competition binding experiments with [3H]- bradykinin
T2 sequence (P30411 whole entry): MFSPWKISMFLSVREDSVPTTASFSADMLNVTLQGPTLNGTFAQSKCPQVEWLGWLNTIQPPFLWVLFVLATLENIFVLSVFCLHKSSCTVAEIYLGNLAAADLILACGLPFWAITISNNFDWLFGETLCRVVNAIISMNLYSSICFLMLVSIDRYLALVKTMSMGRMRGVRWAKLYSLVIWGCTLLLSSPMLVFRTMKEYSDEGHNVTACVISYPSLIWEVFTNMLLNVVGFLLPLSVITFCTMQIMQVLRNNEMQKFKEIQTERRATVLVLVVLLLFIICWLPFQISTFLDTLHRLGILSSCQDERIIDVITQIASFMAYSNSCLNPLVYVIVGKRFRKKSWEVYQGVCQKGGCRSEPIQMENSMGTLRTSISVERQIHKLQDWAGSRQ
In short: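 Membranes were prepared from stably transfected CHO cells expressing the human B2 receptor. Cells were scraped into 20 mM TES pH 6.8 with 1 mM 1,10-phenanthroline, 140 µg/mL bacitracin and 0.1% BSA, and membranes were spun at 40000g for 15 min. Bound label was filtered on PEI-soaked GF/B filters, washed with ice-cold buffer and counted.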

Homo sapiens [2] = species on record: Homo sapiens; assay: Inhibition of contraction of human umbilical vein (HUV) induced by different concentrations of bradykinin was determined; assay type: functional; details: for Kb: read-out: pA2 (converted)
In short: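 Human umbilical vein rings (3–4 mm) were mounted in Krebs organ baths at 37 °C with 95% O2/5% CO2. Captopril (10 µM), DL-thiorphan (1 µM), mepyramine (1 µM), atropine (1 µM), indomethacin (3 µM), NG-nitro-L-arginine (30 µM) and nifedipine (0.1 µM) were added. […] Means are of at least 3 experiments.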

Ki (B1 bradykinin receptor) [nM] | Ki (B2 bradykinin receptor) [nM] | Compound | Kb (Homo sapiens [1]) [nM] | Kb (Homo sapiens [2]) [nM] | pKp (Homo sapiens [2]) | pD2 (Homo sapiens [2])
> 1000 |  | NC(N)=NCCC[C@@H](N)C(=O)N[C@@H](CCCN=C(N)N)C(=O)N1CCC[C@H]1C(=O)N1C[C@H](O)C[C@H]1C(=O)NCC(=O)N[C@@H](Cc1cccs1)C(=O)N[C@@H](CO)C(=O)N1Cc2ccccc2C[C@@H]1C(=O)N1[C@H](C(=O)N[C@@H](CCCN=C(N)N)C(=O)O)C[C@@H]2CCCC[C@@H]21 | > 10000 |  |  | 
5.6 | 325 | NC(N)=NCCC[C@@H](N)C(=O)N[C@@H](CCCN=C(N)N)C(=O)N1CCC[C@H]1C(=O)N1CC(O)C[C@H]1C(=O)NCC(=O)N[C@H](C(=O)N[C@@H](CO)C(=O)N[C@@H]1CSc2ccccc2N(CC(=O)O)C1=O)C1Cc2ccccc2C1 (some centres undefined) |  | > 10000 |  | 
 | > 1000 | CC(C)C[C@H](NC(=O)[C@@H]1CCCN1C(=O)[C@H](CO)NC(=O)[C@H](Cc1ccccc1)NC(=O)CNC(=O)[C@@H]1CCCN1C(=O)[C@@H]1CCCN1C(=O)[C@@H](N)CCCN=C(N)N)C(=O)O | 398 | > 10000 |  | 
0.22 | 0.4 | NCCCC[C@H](N)C(=O)N[C@@H](CCCN=C(N)N)C(=O)N1CCC[C@H]1C(=O)N1CC(O)C[C@H]1C(=O)NCC(=O)N[C@@H](Cc1cccs1)C(=O)N[C@@H](CO)C(=O)N[C@@H]1CSc2ccccc2N(CC(=O)O)C1=O (some centres undefined) (H-KRP[X1]G[2Thi]S-X2) [listing 1 of 2 here] | 39.8 |  |  | 
24 |  | NC(N)=NCCC[C@@H](N)C(=O)N[C@@H](CCCN=C(N)N)C(=O)N1CCC[C@H]1C(=O)N1C[C@H](O)C[C@H]1C(=O)NCC(=O)N[C@@H](Cc1cccs1)C(=O)N[C@@H](CO)C(=O)N1Cc2ccccc2C[C@@H]1C(=O)N1[C@H](C(=O)O)C[C@@H]2CCCC[C@@H]21 | 31.6 | > 10000 |  | 
 |  | NCCCC[C@H](N)C(=O)N[C@@H](CCCN=C(N)N)C(=O)N1CCC[C@H]1C(=O)N1CC(O)C[C@H]1C(=O)NCC(=O)N[C@@H](Cc1cccs1)C(=O)N[C@@H](CO)C(=O)N[C@@H]1CSc2ccccc2N(CC(=O)O)C1=O (some centres undefined) (H-KRP[X1]G[2Thi]S-X2) [listing 2 of 2 here] |  |  | 4.8 | 
 | > 1000 | CC(C)C[C@H](NC(=O)[C@@H]1CCCN1C(=O)[C@H](CO)NC(=O)[C@H](Cc1ccccc1)NC(=O)CNC(=O)[C@@H]1CCCN1C(=O)[C@@H]1CCCN1C(=O)[C@H](CCCN=C(N)N)NC(=O)[C@@H](N)CCCCN)C(=O)O | 12.6 | > 10000 |  | 
83 | 4.4 | N=C(N)NCCC[C@@H](N)C(=O)N[C@@H](CCCNC(=N)N)C(=O)N1CCC[C@H]1C(=O)N1CC(O)C[C@H]1C(=O)NCC(=O)N[C@@H](Cc1cccs1)C(=O)N[C@@H](CO)C(=O)N[C@@H]1CSc2ccccc2N(CC(=O)O)C1=O (some centres undefined) |  |  |  | 
0.035 | 62 | NCCCC[C@H](NC(=O)[C@@H](N)CCCCN)C(=O)N[C@@H](CCCN=C(N)N)C(=O)N1CCC[C@H]1C(=O)N1CC(O)C[C@H]1C(=O)NCC(=O)N[C@H](C(=O)N[C@@H](CO)C(=O)N[C@@H]1CSc2ccccc2N(CC(=O)O)C1=O)C1Cc2ccccc2C1 (some centres undefined) (H-KKRP[X1]G[Igl]S-X2) | 3.16 | 3160 |  | 
 |  | H-RPPGFSPFR-OH [BRADYKININ] |  |  |  | 7.9
0.023 | 9.2 | NCCCC[C@H](N)C(=O)N[C@@H](CCCN=C(N)N)C(=O)N1CCC[C@H]1C(=O)N1C[C@H](O)C[C@H]1C(=O)NCC(=O)N[C@H](C(=O)N[C@@H](CO)C(=O)N[C@@H]1CSc2ccccc2N(CC(=O)O)C1=O)C1Cc2ccccc2C1 (H-KRP[Hyp]G[Igl]S-X2) | 10 | > 10000 |  | 
